# Active and inactive are the calls of the source. The rule behind the calls is not given here.
# Columns and labels:
# Staphylococcus aureus [1] = experiment: Antibacterial activity against methicillin-resistant Staphylococcus aureus 48/05 isolates after 18 hrs; format: functional
# Outline: (§1)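 Agar-dilution MIC on Mueller–Hinton II agar per CLSI guidelines. Aqueous test solutions were added to liquid agar to give two dilution series across 6.25–400 µg/mL. Solidified plates were spot-inoculated with 2 µL aliquots to a final inoculum of 10^4 […]. […] Strains were standard S. aureus strains or hospital patient isolates typed MSSA/MRSA.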
# Staphylococcus aureus [2] = experiment: Antibacterial activity against methicillin-resistant Staphylococcus aureus 47/05 isolates after 18 hrs; format: functional; outline: as §1
# Staphylococcus aureus [3] = experiment: Antibacterial activity against Staphylococcus aureus NCTC 4163 after 18 hrs; format: functional; settings: NCTC 4163, 18 h; outline: as §1
# Staphylococcus aureus [4] = experiment: Antibacterial activity against methicillin-resistant Staphylococcus aureus 53/05 isolates after 18 hrs; format: functional; outline: as §1
# Staphylococcus aureus [5] = experiment: Antibacterial activity against methicillin-resistant Staphylococcus aureus 55/05 isolates after 18 hrs; format: functional; outline: as §1
# Staphylococcus aureus [6] = experiment: Antibacterial activity against methicillin-susceptible Staphylococcus aureus 4/04 isolates after 18 hrs; format: functional; outline: as §1
# Pseudomonas aeruginosa [7] = experiment: Antibacterial activity against Pseudomonas aeruginosa NCTC 6749 at 400 ug/disk […] by disc-diffusion method; format: functional, organism-based
# Staphylococcus aureus [8] = experiment: Antibacterial activity against methicillin-susceptible Staphylococcus aureus 49/05 isolates after 18 hrs; format: functional; outline: as §1
# Staphylococcus aureus [9] = experiment: Antibacterial activity against methicillin-susceptible Staphylococcus aureus 69/05 isolates after 18 hrs; format: functional; outline: as §1
# Staphylococcus aureus [10] = experiment: Antibacterial activity against Staphylococcus aureus ATCC 6538P at 400 ug/disk after 24 to 48 hrs by disc-diffusion method; format: functional; settings: read-out: IZ
# Staphylococcus aureus [11] = experiment: Antibacterial activity against methicillin-susceptible Staphylococcus aureus 102/06 isolates after 18 hrs; format: functional; outline: as §1
# Staphylococcus aureus [12] = experiment: Antibacterial activity against Staphylococcus aureus ATCC 6538P after 18 hrs; format: functional; outline: as §1
# [13] = system: Bordetella bronchiseptica; experiment: Antibacterial activity against Bordetella bronchiseptica ATCC 4617 at 400 ug/disk […] by disc-diffusion method; format: functional; settings: read-out: IZ
# Staphylococcus aureus [14] = experiment: Antibacterial activity against Staphylococcus aureus ATCC 29213 at 100 ug/disk after 24 to 48 hrs by disc-diffusion method; format: functional; settings: read-out: IZ
# Staphylococcus aureus [15] = experiment: Antibacterial activity against methicillin-susceptible Staphylococcus aureus 14/04 isolates after 18 hrs; format: functional; outline: as §1
# Staphylococcus aureus [16] = experiment: Antibacterial activity against methicillin-susceptible Staphylococcus aureus 40/05 isolates after 18 hrs; format: functional; outline: as §1
# Staphylococcus aureus [17] = experiment: Antibacterial activity against methicillin-susceptible Staphylococcus aureus 98/06 isolates after 18 hrs; format: functional; outline: as §1
# Staphylococcus aureus [18] = experiment: Antibacterial activity against methicillin-susceptible Staphylococcus aureus 2/04 isolates after 18 hrs; format: functional; outline: as §1
# Enterococcus hirae = experiment: Antibacterial activity against Enterococcus hirae ATCC 10541 at 400 ug/disk after 24 to 48 hrs by disc-diffusion method; format: functional; settings: read-out: IZ
# Staphylococcus aureus [19] = experiment: Antibacterial activity against methicillin-susceptible Staphylococcus aureus 38/05 isolates after 18 hrs; format: functional; outline: as §1
# Staphylococcus aureus [20] = experiment: Antibacterial activity against methicillin-susceptible Staphylococcus aureus 65/05 isolates after 18 hrs; format: functional; outline: as §1
# Staphylococcus aureus [21] = experiment: Antibacterial activity against methicillin-resistant Staphylococcus aureus 90/06 isolates after 18 hrs; format: functional; outline: as §1
# Staphylococcus aureus [22] = experiment: Antibacterial activity against Staphylococcus aureus ATCC 25923 at 400 ug/disk after 24 to 48 hrs by disc-diffusion method; format: functional; settings: read-out: IZ
# Staphylococcus aureus [23] = experiment: Antibacterial activity against methicillin-susceptible Staphylococcus aureus 36/05 isolates after 18 hrs; format: functional; outline: as §1
# Staphylococcus aureus [24] = experiment: Antibacterial activity against methicillin-susceptible Staphylococcus aureus 101/06 isolates after 18 hrs; format: functional; outline: as §1
# Staphylococcus aureus [25] = experiment: Antibacterial activity against Staphylococcus aureus ATCC 25923 after 18 hrs; format: functional; settings: ATCC 25923, 18 h; outline: as §1
# Staphylococcus aureus [26] = experiment: Antibacterial activity against methicillin-susceptible Staphylococcus aureus 3/04 isolates after 18 hrs; format: functional; outline: as §1
# Staphylococcus aureus [27] = experiment: Antibacterial activity against methicillin-resistant Staphylococcus aureus 1/04 isolates after 18 hrs; format: functional; outline: as §1
# Staphylococcus aureus [28] = experiment: Antibacterial activity against methicillin-susceptible Staphylococcus aureus 42/05 isolates after 18 hrs; format: functional; outline: as §1
# Staphylococcus aureus [29] = experiment: Antibacterial activity against methicillin-susceptible Staphylococcus aureus 7/04 isolates after 18 hrs; format: functional; outline: as §1
# Pseudomonas aeruginosa [30] = experiment: Antibacterial activity against Pseudomonas aeruginosa ATCC 15442 at 100 ug/disk […] by disc-diffusion method; format: functional, organism-based
# Staphylococcus aureus [31] = experiment: Antibacterial activity against methicillin-resistant Staphylococcus aureus 79/05 isolates after 18 hrs; format: functional; outline: as §1
# Staphylococcus aureus [32] = experiment: Antibacterial activity against methicillin-resistant Staphylococcus aureus 92/06 isolates after 18 hrs; format: functional; outline: as §1
smiles,measurement,setting,value
CC1=C(C)C2(C)C3C(=O)N(OCC(O)C[N+](C)(C)CC(O)CON4C(=O)C5C(C4=O)C4(C)C(C)=C(C)C5(C)C4C)C(=O)C3C1(C)C2C.[Cl-] (stereo not drawn),MIC,Staphylococcus aureus [1],100 µg/mL
same,MIC,Staphylococcus aureus [2],50 µg/mL
same,MIC,Staphylococcus aureus [3],50 µg/mL
same,MIC,Staphylococcus aureus [4],50 µg/mL
same,MIC,Staphylococcus aureus [5],100 µg/mL
same,MIC,Staphylococcus aureus [6],25 µg/mL
same,Activity,Pseudomonas aeruginosa [7],inactive
same,MIC,Staphylococcus aureus [8],25 µg/mL
same,MIC,Staphylococcus aureus [9],25 µg/mL
same,zone of inhibition at 400 µg/disc,Staphylococcus aureus [10],23 mm
same,MIC,Staphylococcus aureus [11],50 µg/mL
same,MIC,Staphylococcus aureus [12],50 µg/mL
same,zone of inhibition at 400 µg/disc,[13],21 mm
same,zone of inhibition at 100 µg/disc,Staphylococcus aureus [14],14 mm
same,MIC,Staphylococcus aureus [15],25 µg/mL
same,MIC,Staphylococcus aureus [16],50 µg/mL
same,MIC,Staphylococcus aureus [17],100 µg/mL
same,MIC,Staphylococcus aureus [18],25 µg/mL
same,zone of inhibition at 400 µg/disc,Enterococcus hirae,18 mm
same,MIC,Staphylococcus aureus [19],50 µg/mL
same,MIC,Staphylococcus aureus [20],25 µg/mL
same,MIC,Staphylococcus aureus [21],100 µg/mL
same,zone of inhibition at 400 µg/disc,Staphylococcus aureus [22],20 mm
same,MIC,Staphylococcus aureus [23],50 µg/mL
same,MIC,Staphylococcus aureus [24],50 µg/mL
same,MIC,Staphylococcus aureus [25],50 µg/mL
same,MIC,Staphylococcus aureus [26],25 µg/mL
same,MIC,Staphylococcus aureus [27],50 µg/mL
same,MIC,Staphylococcus aureus [28],25 µg/mL
same,MIC,Staphylococcus aureus [29],25 µg/mL
same,Activity,Pseudomonas aeruginosa [30],inactive
same,MIC,Staphylococcus aureus [31],200 µg/mL
same,MIC,Staphylococcus aureus [32],100 µg/mL

# — ChEMBL document CHEMBL1141663, “Synthesis and antibacterial activity of bis-[2-hydroxy-3-(1,7,8,9,10-pentamethyl-3,5-dioxo-4-aza-tricyclo[5.2.1.0(2,6)]dec-8-en-4-yloxy)-propyl]-dimethyl-ammonium chloride” (2008)
